Assay results: the RNAGym collection of RNA variant scans (doi:10.1126/science.aae0568)
Fewer inactive variants are shown than the library holds.

B1: tRNA (parent)
chain: GUUCCGUUGGCGUAAUGGUAACGCGUCUCCCUCCUAAGGAGAAGACUGCGGGUUCGAGUCCCGUACGGAACG

Variants of: B1
Assay: yeast fitness relative to wild type (ratio to wild type); higher = fitter; tRNA-Arg(CCU), competitive growth, 37 C, YPD
Summary of the method: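 Genotype frequency changes were the basis for Darwinian fitness relative to wild type. The frequencies came from 100-nucleotide paired-end sequencing of gene amplicons from the start population and each end population of pooled yeast strains with tRNA-Arg(CCU) gene variants at the native locus. Competition ran in YPD at 37°C for 24 hours in six replicates, genotypes needed ≥ 100 starting reads, and estimates < 0.5 were set to 0.5.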

Yeast fitness, 0.528:
C11G C24G C62U

Yeast fitness, 0.527:
C11G A36U A42G A43C
C11G A42G A45U U64C A70C

Yeast fitness, 0.696:
C11G C30G C31G U32A C55G G67A

Yeast fitness, 0.543:
C11G C29U A69U

Yeast fitness, 0.666:
C11G A45U

Yeast fitness, 0.544:
C11G C34U G41A

Yeast fitness, 0.752:
C11G C46U

Yeast fitness, 0.608:
C11G A42U

Yeast fitness, 0.566:
C11G C24G G67C

Yeast fitness, 0.533:
C11G A36C G56A

Yeast fitness, 0.732:
C11G C22U G68C

Yeast fitness, 0.555:
C11G C31G

Yeast fitness, 0.522:
C11G C49A

Yeast fitness, 0.505:
C11G A43U G67C

Yeast fitness, 0.525:
C11G C62U A65U

Yeast fitness, 0.631:
C11G A21U C24U C66U
C11G C49U

Yeast fitness, 0.536:
C11G A21U

Yeast fitness, ≤ 0.5:
C11G A21G A40G
C11G A21G A40G A69U
C11G A21G A40G G58A C62G
C11G A21G C34A
C11G A21G C34G A40C
C11G A21G G50A U64A
C11G A21U C24G G51A G68A
C11G A21U G39C G44A U47A
C11G A21U U26C
C11G A21U U47A G63C
C11G A36C
C11G A36C A45G A57C C61G
C11G A36C A57C C66G
C11G A36C C46U
C11G A36C C49A
C11G A36C G38U G56A
C11G A36C G41A C66U
C11G A36C G52C G56A
C11G A36C G56A A69U
C11G A36C G56A A70U
C11G A36C G68C
C11G A36G G52A
C11G A37C A42U
C11G A37G G38A A45U A70G
C11G A37G G50A
C11G A40C C46U C60A
C11G A40U A45U A69U
C11G A40U C62A
C11G A42C U47A G63C A69C
C11G A42G U54C A57C
C11G A42U A43C C55A C66A
C11G A42U C49U C62U
C11G A43U A45G U47C
C11G A45C A65C
C11G A45G C49U C55A A70U
C11G A45U U64C
C11G A57U
C11G A65C C66G
C11G C22A C31A C61A
C11G C22A C46G
C11G C24A C66G
C11G C24G A57G
C11G C24G C27A U28C C33U A65U
C11G C24G U54C G67C
C11G C24U A42C A65C
C11G C24U A57G G68C
C11G C24U C62U G68C
C11G C24U U28C
C11G C24U U28C C66G
C11G C24U U28C G51A
C11G C27A A36G G38A A65C
C11G C27A A57C C62U
C11G C27A C31A
C11G C27A C34G
C11G C27G
C11G C27G A70G
C11G C27G G67A
C11G C27U A43C A65U
C11G C27U C33G G52A
C11G C27U C34U
C11G C27U C46G
C11G C27U U47A G52C
C11G C29A C60U U64A
C11G C29A U35C A43C
C11G C29A U54A A57U
C11G C29G C33U C46A C49G G68C
C11G C29G C49U G63A
C11G C29G C55A U64C
C11G C29G U32G G38A U53C
C11G C29G U35C A45U
C11G C29U C34U C62A U64C C66U
C11G C29U C46G
C11G C29U C61A
C11G C29U C66A
C11G C29U G52A
C11G C29U U35C C66A
C11G C30A A42C C61A
C11G C30A C31G G50A
C11G C30A G52A A65U
C11G C30A U35A
C11G C30G A65C
C11G C30G C31G U32A G56A
C11G C30G C33A C66U
C11G C30U A37C C46U A57C
C11G C30U A37C C55G A65G
C11G C30U A37U
C11G C30U C31A A40U C49A
C11G C30U G67C
C11G C31A A42G A43G G68C
C11G C31A C55U
C11G C31A G39A
C11G C31A G39A G48A A57G A65G
C11G C31G C34U A40C
C11G C31G C55G C60A
C11G C31U C46G G63A
C11G C33G
C11G C33G A69U
C11G C33U G68C
C11G C34A A45G U54A
C11G C34G A36G G48C
C11G C34G G48A
C11G C34U C66U
C11G C49A A57U U64A G67U
C11G C49G C60A A70U
C11G C49U C62U A70U
C11G C49U G50A C61U
C11G C49U G68U
C11G C55G A57C C66U
C11G C62U G63A
C11G G12A C31G
C11G G12A C31G A69C

Yeast fitness, 0.636:
C11G A42C

Yeast fitness, 0.626:
C11G C27G U28G

Yeast fitness, 0.646:
C11G C34A A36U G48A G52C C60A

Yeast fitness, 0.64:
C11G C33G A37U A45U

Yeast fitness, 0.561:
C11G A21G C31G A65U
C11G C46U A65C

Yeast fitness, 0.535:
C11G C27U C60A
C11G C49U C62U

Yeast fitness, 0.563:
C11G C62A A70C

Yeast fitness, 0.669:
C11G G12A C27G

Yeast fitness, 0.508:
C11G C31A

Yeast fitness, 0.551:
C11G C30G C31G U32A C66U

Yeast fitness, 0.526:
C11G C24U C34A A37C C55G

Yeast fitness, 0.578:
C11G C22G C27G C62U

Yeast fitness, 0.713:
C11G C60G

Yeast fitness, 0.611:
C11G A20U U28C A37C C49G
C11G C24G G51C

Yeast fitness, 0.573:
C11G A21U C24U U64A A65G G67U

Yeast fitness, 0.718:
C11G C29U A36C A42G

Yeast fitness, 0.649:
C11G A42G

Yeast fitness, 0.614:
C11G C29A C31G C46A C60G

Yeast fitness, 0.504:
C11G C29A C61U

Yeast fitness, 0.717:
C11G C27U A36U G48C C49U

Yeast fitness, 0.506:
C11G C29U C34U

Yeast fitness, 0.557:
C11G C55G G63C G67C

Yeast fitness, 0.776:
C11G A70C

Yeast fitness, 0.63:
C11G A43C

Yeast fitness, 0.642:
C11G C62G

Yeast fitness, 0.59:
C11G A45C
C11G C22G C33G
C11G C34U U35A C55U

Yeast fitness, 0.624:
C11G A57G
C11G C46G A57U

Yeast fitness, 0.602:
C11G C31G A42U A65C

Yeast fitness, 0.604:
C11G C27U A36U A37U G41C A43C C49G C62G

Yeast fitness, 0.872:
C11G A21G G51C

Yeast fitness, 0.68:
C11G A36C C46G C60G
